Shown are actives, neighbours in structure and some others; about 6.3% of the full set was active somewhere.
M1 antagonist – blocks the rat M1 muscarinic receptor response to acetylcholine. P08482. CHO-M1 cells, Fluo-4 calcium, ACh EC80 antagonist mode; active compounds read low. B-score at 10 µM. actives 3.4% (n = 64,000). AID 628;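 active means calcium fluorescence response, raw or row-and-column corrected B-score, differing from the plate sample mean either way at a set confidence level, mostly lower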
Target sequence (P08482 whole entry, looked up): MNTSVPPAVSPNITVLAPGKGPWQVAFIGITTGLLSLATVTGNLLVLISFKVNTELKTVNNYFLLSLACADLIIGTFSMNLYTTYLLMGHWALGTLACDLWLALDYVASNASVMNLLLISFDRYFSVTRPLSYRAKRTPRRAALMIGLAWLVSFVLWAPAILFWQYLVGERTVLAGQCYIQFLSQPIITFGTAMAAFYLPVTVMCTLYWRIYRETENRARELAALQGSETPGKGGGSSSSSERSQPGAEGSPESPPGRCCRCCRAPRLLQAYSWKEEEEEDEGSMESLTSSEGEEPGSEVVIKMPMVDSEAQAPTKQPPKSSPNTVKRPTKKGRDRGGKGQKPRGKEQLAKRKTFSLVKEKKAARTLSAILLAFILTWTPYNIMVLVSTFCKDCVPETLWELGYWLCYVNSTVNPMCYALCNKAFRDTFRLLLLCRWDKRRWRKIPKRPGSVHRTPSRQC
RORA act – RORA (human) activation; P35398; activation, % at 10 µM; CHO-K1 Gal4-RORA LBD luciferase reporter, luminescence; percent increase over mock-subtracted basal signal; actives 1.5% (n = 65,000);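 active means activation above the mean of all tested compounds plus 3 SD, cut at about 49% in these data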;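 further: 0% = DMSO-treated RORA cells and 100% = added signal equal to DMSO minus mock-transfected cells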
M1 agonist – M1 muscarinic receptor agonism. actives 3% (n = 64,000). CHO-M1 cells, Fluo-4 calcium fluorescence, agonist mode; active compounds read high. AID 626. B-score at 10 µM;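 active means fluorescence rise, raw or as B-score row- and column-corrected plate score, outside the 99.7% band of its plate's samples, either direction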
SF1 activator – activators of human nuclear receptor SF-1; activation, % at 10 µM; CHO-K1 Gal4-SF-1 LBD luciferase reporter; % increase over DMSO SF-1-specific signal; actives 1.9% (n = 65,000); AID 522;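 active means activation above the mean activation of all tested compounds plus 3 SD, cut at about 50% in these data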
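material = CHO-K1 cells with Gal4–hSF-1 LBD chimera plus Gal4-driven luciferase | compound = 10 µM single point, 1% DMSO | incubation = 20 h compound exposure at 37 °C after 1 h cell settling | measured by = SteadyLite luciferase luminescence | evaluation = percent activation relative to DMSO median and mock-transfected background | control set = DMSO negative control and −SF1 background wells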
MT1-MMP txn act – activates MT1-MMP transcription; HT1080 MT1-MMP promoter luciferase reporter, luminescence, overnight; active compounds read high; activation factor at 10 µM; actives 0.16% (n = 86,000); AID 750;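 active means activation factor of at least 2 for MT1-MMP transcription at 10 µM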
M1 agonist conf – rat M1 muscarinic agonism, confirmation | shares compounds with M1 agonist | CHO-M1 cells, Fluo-4 calcium fluorescence, agonist mode; actives lie on both sides | fluorescence change (max-min) at 10 µM | actives 19% (n = 1,700) | AID 1488;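 active means fluorescence change differs from the solvent-only DMSO control mean at a set confidence level in both duplicate runs; inconclusive means differs from solvent-only control mean in just one of two runs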;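 further: an EC20 dose of acetylcholine follows compound addition during the same imaging run; raw fluorescence intensity difference in instrument units with no normalization to controls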
M4 agonist ctr – rat M4 muscarinic agonism, M1 counter-screen; shares compounds with M1 agonist; fluorescence change (max-min) at 10 µM; CHO M4/Gqi5 cells, Fluo-4 calcium fluorescence, agonist mode; actives lie on both sides; AID 1741; actives 9% (n = 1,700);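 active means fluorescence change differing from the plate's solvent-only control wells at 99.7% confidence in both duplicates, whether higher or lower; inconclusive means differs from solvent controls in only one of two duplicates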
Starred values were filed as active, the others as inactive; ? = inconclusive; . = no result shown.

SMILES | M1 antagonist | RORA act | M1 agonist | SF1 activator | MT1-MMP txn act | M1 agonist conf | M4 agonist ctr
CCCNS(=O)(=O)c1ccc(CCC(=O)N2CCCCC2)cc1 | 1.1 | -6 | 4.8* | 1 | 1.1 | ? | -49
Cn1c(C(=O)NC2CCCCCC2)cc2c(=O)n(C)c3ccccc3c21 | -0.95 | 20 | 3.8* | 8 | 1.1 | ? | ?
CCc1ccccc1NS(=O)(=O)c1ccc(SC)cc1 | -1.3 | -10 | 3.3* | -7 | 1.1 | -22 | -36
O=C(CSc1nc2ccc(Cl)cc2[nH]1)NCc1ccco1 | -0.37 | 14 | 3.1* | 3 | 1.2 | -25* | -74*
CC(C)(C)c1ccc(C(=O)N2CCC(C(=O)NCc3ccco3)CC2)cc1 | . | . | . | . | 1.2 | . | .
COc1ccc(CCNc2c(C)c(C)nc3ncnn23)cc1 | -1.2* | -78 | 3.3* | -81 | 1 | 15 | -38
O=C(Nc1ccc(CCC(=O)N2CCCC2)cc1)c1ncn[nH]1 | -0.0062 | -21 | 1.8* | 7 | 1.1 | 6.1 | -9.7
O=C(Nc1ccc(Cl)cc1)NC1CCCC1Cc1ccco1 (configuration not stated) | -2.1* | -6 | 4.8* | 6 | 1.3 | ? | -38
Cn1c(=O)c2c(nc(SCCN3CCOCC3)n2Cc2ccccc2Cl)n(C)c1=O | 0.15 | 10 | -0.78 | 1 | 1.1 | . | .
CCOn1c(=O)c(-c2cc3ccccc3o2)[n+]([O-])c2ccccc21 | -0.14 | 60* | 23* | 97* | 1.2 | 23 | -13
O=C(CN1CCN(c2ccccc2)CC1)Nc1ccc(-n2cnnn2)cc1 | -0.44 | 3 | 51* | 8 | 1 | 1.1 | -36
CC(=O)N1CCN(c2ccc(Nc3ncnc4c3oc3ccccc34)cc2)CC1 | -0.59 | -15 | 8.9* | 17 | 1.2 | -5.9 | ?
CCCOC(=O)c1ccc(OCC(O)Cn2c(C)nc3ccccc32)cc1 (configuration not stated) | -0.29 | -40 | 5.7* | -36 | 1.1 | ? | -84
COc1ccccc1NC(=O)c1ccccc1NC(=O)c1cc(Cl)ccc1NC(=O)c1ccco1 | . | . | . | . | 1.1 | . | .
CS(=O)(=O)N1CCN(CC2CC3C=CC2C3)CC1 (configuration not stated) | -6.8* | -1 | 37* | -2 | 1.1 | 208* | -53
CC1CN(C(=O)Cc2ccc(-c3ccccc3)cc2)CC(C)O1 (configuration not stated) | 0.31 | -10 | 0.17 | -2 | 1.1 | . | .
O=C(c1ccco1)N1CCN=C1SCc1ccccc1F | 1.1 | -22 | -3.3* | -16 | 1.1 | -15 | -29
CCCCC(=O)Nc1ccc(C(=O)NCc2ccncc2)cc1 | 1.3 | 8 | 19* | -4 | 1.2 | ? | -49
CN1CCN(CCCC(=O)c2ccc(F)cc2)CC1 | 2.4 | -26 | -0.44 | 23 | 1 | . | .
CCCn1c(=O)n(C)c(=O)c2c3oc(=O)c(NC(=O)c4ccc(F)cc4)cc3[nH]c21 | 0.34 | -24 | 0.81 | 9 | 0.9 | . | .
O=C(Nc1nccs1)c1ccc(COc2ccc(Cl)cc2)o1 | -0.33 | 5 | -0.0079 | 29 | 1.1 | . | .
O=C1c2ccccc2-c2onc3ccc(NCCCn4ccnc4)c1c23 | -11* | 11 | 97* | 28 | . | 9 | 272
COC(=O)C(C)n1cnc2c(cnn2-c2ccc(Cl)cc2)c1=O (configuration not stated) | -0.17 | 47 | 4.6* | 53* | 1.4 | -5 | -43
O=C(NCCN1CCOCC1)C1CCC(CNS(=O)(=O)c2ccc(Cl)cc2)CC1 (configuration not stated) | . | . | . | . | 1.1 | . | .
O=C(O)CCC(=O)Nc1ccc(Cc2ccc(NC(=O)CCC(=O)O)cc2)cc1 | . | . | . | . | 1.1 | . | .
SMILES | M1 antagonist | RORA act | M1 agonist | SF1 activator | MT1-MMP txn act | M1 agonist conf | M4 agonist ctr
CC(=O)C(Sc1nc(N2CCOCC2)nc(N2CCOCC2)n1)C(=O)Nc1ccccc1 (configuration not stated) | . | -18 | . | -2 | 1.1 | . | .
COc1cc(OC)cc(OCC(O)Cn2ccnc2)c1 (configuration not stated) | -0.067 | -3 | -0.94 | -4 | 1 | . | .
CC(C)CN(CC(C)C)C(=O)C12CCC(C)(C(=O)C1)C2(C)C (configuration not stated) | 0.48 | -6 | 0.98 | -14 | 1.1 | . | .
O=C(c1cccc(S(=O)(=O)N2CCCCC2)c1)N1CCN(S(=O)(=O)c2ccc(F)cc2)CC1 | . | . | . | . | 1 | . | .
COc1ccc(OC)c(C2C3=C(CCCC3=O)Nc3nc4ccccc4n32)c1 (configuration not stated) | 0.27 | -12 | -0.69 | 11 | 1.1 | . | .
CCOC(=O)C1CCCN(c2c(NCc3ccco3)c(=O)c2=O)C1 (configuration not stated) | -1.1 | -10 | 6.1* | 2 | 1.3 | -5 | -30
COc1ccc(CNC(=O)Cc2nn(C)c(=O)c3ccccc23)cc1 | -0.48 | -42 | 11* | -42 | . | 8.4 | 3.6
Cn1c(=O)c2c(nc(CN3CCC(C(N)=O)CC3)n2Cc2c(F)cccc2Cl)n(C)c1=O | -0.0026 | 13 | 0.8 | 1 | 1.1 | . | .
O=C(COc1ccc(-c2ccccc2)cc1)N1CCN(S(=O)(=O)Cc2ccccc2)CC1 | . | . | . | . | 1.2 | . | .
CC(C)n1c(N2CCN(CC(=O)Nc3ccc4c(c3)OCCO4)CC2)nc2ccccc21 | -1.2 | 5 | 4* | 2 | 1 | -22* | ?
O=C(CCc1nc2ccccc2c(=O)[nH]1)N1CCN(C/C=C/c2ccccc2)CC1 | -0.84 | -32 | 9.4* | -36 | 1.1 | 31 | -25
O=C(Nc1ccc(S(=O)(=O)N2CCOCC2)cc1)C1CCCCC1 | 0.38 | -1 | 0.31 | 3 | 1.3 | . | .
COC(=O)c1ccc(C(NC(=O)OCc2ccccc2)/C(C)=C/[C@@H](C)C(=O)O)cc1 (some centres not stated) | . | . | . | . | 1.2 | . | .
CCOc1ccc2[nH]c(=O)c(CN(CC3CCCN3CC)C(=O)NCc3ccccc3)cc2c1 (configuration not stated) | -0.062 | 9 | -0.01 | 5 | 1.1 | . | .
COc1ccc(-c2noc(CN(C(=O)c3cccs3)C(C)C)n2)cc1 | . | . | . | . | 1 | . | .
C[C@@H]1CCC[C@H](C)N1NC(=O)c1ccc(Cl)c(S(N)(=O)=O)c1 | 0.075 | 4 | 1.2 | 3 | 1 | . | .
COc1ccc(-c2nc(-c3ccc(NC(=O)c4ccncc4)cc3)no2)cc1OC | -0.013 | 8 | 3.8* | -10 | 1.1 | -21 | -8.7
CCOCCNC(=O)c1ccc2c3c(cccc13)CC2 | . | . | . | . | 1.2 | . | .
CCN(CC)c1ccc2c(C)c(CN3CCOCC3)c(=O)oc2c1 | -2.9* | -2 | 7.1* | 4 | 1.3 | 43 | -0.89
C=CCSc1nnc(-c2ccncc2)n1-c1ccc(OCC)cc1 | 0.62 | -6 | 1.7* | -5 | . | -12 | -25
COc1ccc(NC(=O)CSc2nc3c(cc2C#N)CN(C)CC3)cc1 | -0.48 | -8 | -0.37 | 13 | 1.1 | . | .

High-throughput results: PubChem, several laboratories
